Results from ChEMBL document CHEMBL1136272, “Development of a presynaptic 5-HT1A antagonist” (Bioorg Med Chem Lett, 2003).

Columns and labels:
[1] = target: T1, 5-hydroxytryptamine receptor 1A (Rattus norvegicus, UniProt P19327); assay: Inhibition of the 5-hydroxytryptamine 1A receptor in rat dorsal raphe
T1 sequence (P19327 whole entry): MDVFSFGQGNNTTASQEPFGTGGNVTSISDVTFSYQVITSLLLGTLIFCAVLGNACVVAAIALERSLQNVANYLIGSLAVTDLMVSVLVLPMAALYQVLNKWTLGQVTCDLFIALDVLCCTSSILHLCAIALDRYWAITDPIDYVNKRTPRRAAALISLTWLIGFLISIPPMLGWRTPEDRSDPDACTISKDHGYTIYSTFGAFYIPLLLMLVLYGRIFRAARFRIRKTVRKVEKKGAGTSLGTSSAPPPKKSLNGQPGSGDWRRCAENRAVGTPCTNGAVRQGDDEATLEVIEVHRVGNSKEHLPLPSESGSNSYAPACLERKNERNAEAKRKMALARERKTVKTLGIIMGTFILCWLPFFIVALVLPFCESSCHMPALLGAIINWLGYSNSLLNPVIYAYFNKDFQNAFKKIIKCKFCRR

Rattus norvegicus [2] = assay: Social interaction time determined in vivo rat at 0.1 mg/kg of ip administration; assay type: functional; conditions: route intraperitoneal
Summary of the method: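 Rats dosed i.p. against a saline-treated control group. Social interaction time (s) and total motor activity (counts) were recorded in the same social-interaction session and reported as mean ± SEM, with significance tested against saline control.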

Rattus norvegicus [3] = assay: In vivo motor activity determined in rat at 0.1 mg/kg of ip administration; assay type: functional; conditions: route intraperitoneal
Summary of the method: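 Rat social interaction paradigm with total motor activity counts recorded in the same session. All compounds were given ip, with a saline-treated control group. Combination arms gave a 0.1 mg/kg agent together with a second agent at 1 mg/kg, both ip. Social interaction time (s) and motor counts are reported as mean ± SEM, with significance tested against saline control.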

| Structure (SMILES) | IC50 [1] [nM] | Time (Rattus norvegicus [2]) [s] | Motor activity (Rattus norvegicus [3]) [Counts] |
| --- | --- | --- | --- |
| OC1(c2ccccc2)CCC(N2CCN(Cc3ccccc3)CC2)CC1 (stereo not drawn) | 460 |  |  |
| OC1(c2ccc3c(c2)OCO3)CCC(N2CCN(Cc3ccc(Cl)cc3)CC2)CC1 (stereo not drawn) | 79 |  |  |
| COc1cccc(C2(O)CCC(N3CCN(Cc4ccccc4)CC3)CC2)c1 (stereo not drawn) | 50 |  |  |
| OC1(c2ccc3c(c2)OCO3)CCC(N2CCN(Cc3ccccc3Br)CC2)CC1 (stereo not drawn) | 1.2 |  |  |
| OC1(c2ccc(F)cc2)CCC(N2CCN(Cc3ccccc3)CC2)CC1 (stereo not drawn) | 260 |  |  |
| OC(CCCN1CCN(c2ncc(F)cn2)CC1)c1ccc(F)cc1 (stereo not drawn) [BMY-14802] |  | 123 | 6800 |
| O=C1CC2(CCCC2)CC(=O)N1CCCCN1CCN(c2ncccn2)CC1 [BUSPIRONE] |  | 125 | 6700 |

Now from value to compound, other results behind:

| IC50 [1] [nM] | Structure (SMILES) | Time (Rattus norvegicus [2]) [s] | Motor activity (Rattus norvegicus [3]) [Counts] |
| --- | --- | --- | --- |
| 43 | COc1ccccc1CN1CCN(C2CCC(O)(c3ccc4c(c3)OCO4)CC2)CC1 (stereo not drawn) |  |  |
| 140 | COc1ccc(C2(O)CCC(N3CCN(Cc4ccccc4)CC3)CC2)cc1OC (stereo not drawn) |  |  |
| 1.2 | OC1(c2ccc3c(c2)OCO3)CCC(N2CCN(Cc3ccccc3I)CC2)CC1 (stereo not drawn) |  |  |
| 110 | OC1(c2ccc3c(c2)OCO3)CCC(N2CCN(Cc3c(F)cccc3F)CC2)CC1 (stereo not drawn) |  |  |
| 50 | COc1ccc(C2(O)CCC(N3CCN(Cc4ccccc4)CC3)CC2)cc1 (stereo not drawn) |  |  |
| 380 | COc1ccc(CN2CCN(C3CCC(O)(c4ccc5c(c4)OCO5)CC3)CC2)cc1 (stereo not drawn) |  |  |
| 6.7 | CCOc1cccc(CN2CCN(C3CCC(O)(c4ccc5c(c4)OCO5)CC3)CC2)c1 (stereo not drawn) |  |  |
| 19 | COc1cccc(CN2CCN(C3CCC(O)(c4ccc5c(c4)OCO5)CC3)CC2)c1F (stereo not drawn) |  |  |
| 2.8 | OC1(c2ccc3c(c2)OCO3)CCC(N2CCN(Cc3cccc(Br)c3)CC2)CC1 (stereo not drawn) |  |  |
